Screening data (PubChem BioAssay)
MT1-MMP act inh: inhibitors of human MT1-MMP activation; P50281; 360,000 tested, 0.061% active; GFP/RFP ratio change, % at 20 µM; HT1080 RFP-PRO-GFP cells, GFP/RFP ratio fluorescence, overnight; percent of plate control window, DMSO zero; AID 651647;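 active means GFP/RFP ratio change of at least 30% with cell ATP level not reduced by more than half and red fluorescence within 50% of control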
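Assay system: RFP-PRO-GFP reporter HT1080 cells; read-out basis: GFP/RFP fluorescence ratio; benchmarks: DMSO wells and RFP-L50D-GFP cells; doses: 20 µM single dose, 1% DMSO; schedule: overnight cell settling, then overnight compound exposure, 37 °C, 5% CO2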
ADAM17 inh: inhibits human ADAM17; recombinant ADAM17, EDANS/DABCYL FRET peptide cleavage; inhibition, % at 6.95 µM; 370,000 tested, 0.83% active; P78536; AID 720648;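 active means inhibition above the mean of compounds lying between control limits plus 3 SD, set per campaign, cut at about 8.5% in these data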;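 further: 0% = DMSO-only wells as the low control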
MPTP inh: blocks calcium-induced mitochondrial swelling. isolated mouse mitochondria, Ca2+ swelling absorbance, 30 min. inhibition, % at 10 µM. 360,000 tested, 1.4% active. AID 602449;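 active means inhibition of 50% or more, scaled per plate between neutral and stimulator controls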;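 further: 0% = DMSO wells given calcium and 100% = 1 mM EGTA wells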
SKN-1 inh: C. elegans SKN-1 inhibition. C. elegans VP596 Pgst-4::GFP/RFP ratio, acrylamide-induced, 24 h. inhibition, % at 21.8 µM. 360,000 tested, 0.49% active;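 active means interference check ratio from 0.5 to 1.5 plus GFP to RFP signal ratio inhibition reaching or exceeding a fixed threshold, cut at about 30% in these data, passing the limit was not always enough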
NR3A LBD binder: modulators (binders) of human NR3A ligand-binding domain; NR3A LBD differential scanning fluorimetry, Tm shift; 0% = protein alone, 100% = glycine-bound protein; Tm shift relative to glycine control, % at 25 µM; AID 1259313; 340,000 tested, 2.5% active;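 active means melting temperature shift of at least 10% of the positive control shift, at one fixed dose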
ADAM10 inh: inhibits human ADAM10. inhibition, % at 7 µM. 370,000 tested, 0.62% active. AID 720582. recombinant ADAM10, EDANS/DABCYL FRET peptide cleavage, 3 h. O14672;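 active means inhibition above a per-campaign cutoff equal to the mean of compounds falling between control-based bounds plus 3 SD, cut at about 20% in these data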;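 further: 0% = DMSO wells while the 100% control is not disclosed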
Target sequence (O14672 214-748 limits assumed): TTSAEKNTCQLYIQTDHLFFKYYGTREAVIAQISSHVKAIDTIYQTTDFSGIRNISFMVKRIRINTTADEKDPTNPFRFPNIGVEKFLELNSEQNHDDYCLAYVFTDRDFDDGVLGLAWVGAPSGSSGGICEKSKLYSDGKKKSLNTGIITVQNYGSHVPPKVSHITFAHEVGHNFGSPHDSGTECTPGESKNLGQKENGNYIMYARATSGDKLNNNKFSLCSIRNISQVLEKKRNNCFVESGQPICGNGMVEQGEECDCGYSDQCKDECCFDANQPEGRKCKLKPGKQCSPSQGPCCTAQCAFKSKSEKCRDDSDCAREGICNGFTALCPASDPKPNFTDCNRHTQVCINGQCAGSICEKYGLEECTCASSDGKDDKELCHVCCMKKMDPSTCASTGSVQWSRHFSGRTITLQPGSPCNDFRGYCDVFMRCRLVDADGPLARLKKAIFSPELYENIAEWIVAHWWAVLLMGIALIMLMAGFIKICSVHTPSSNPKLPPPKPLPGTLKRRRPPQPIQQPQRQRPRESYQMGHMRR
Starred values were filed as active, the others as inactive; i = inactive; nt = no result given; ! = a repeat was not active. A selection: hits, their analogues and other compounds. The true share with any hit is near 4.7%.

SMILES | MT1-MMP act inh | ADAM17 inh | MPTP inh | SKN-1 inh | NR3A LBD binder | ADAM10 inh
COC(=O)CSc1nc(NCc2ccccc2)nc(N(C)C)n1 | 5 | -3 | 0 | -12 | -2 | 1
CCCCn1c(SC(C)C(=O)c2ccc(OC)cc2)nc2cc(S(N)(=O)=O)ccc21 (stereo not drawn) | -4 | 20* | 1 | -18 | -41 | 26*
COC(=O)c1ccc(CSc2nc3ccccc3o2)cc1 | 10 | 4 | 0 | 40* | 3 | 14
CCOC(=O)C1Oc2ccccc2C(c2ccc(OC)cc2)=C1C(=O)OC (stereo not drawn) | -4 | 1 | 0 | -4 | 13* | 1
Cc1nc2c3cc(Cl)ccc3n(CCN3CCOCC3)c2s1 | 0 | 6 | 2 | 6 | 0 | -10
N/C(=N\OC(=O)COc1ccc(Br)cc1)c1ccncc1 | 1 | -4 | 2 | 0 | -4 | -11
CCOc1ccc(-c2n[nH]c(C)c2Oc2ccc(OC)cc2)c(O)c1 | 5 | 8 | 6 | -1 | 12* | 16
COc1ccc(C(=O)N/N=C/c2ccccc2OC(=O)c2ccccc2)cc1 | -2 | -2 | -1 | 1 | 1 | -7
N#CC(Cc1cccc(CC(C#N)(c2ccccc2)c2ccccc2)c1)(c1ccccc1)c1ccccc1 | -1 | 4 | 1 | -1 | 1 | 0
N#CC1(Nc2ccc(-c3ccc(NC4(C#N)CCCC4)cc3)cc2)CCCC1 | 4 | 19* | 0 | 6 | -2 | 22*
CC(C)(CO)CNc1ccn2nccc2n1 | -16 | -14 | -2 | 12 | nt | -41
O=S(=O)(N/N=C/c1ccc(Cl)cc1)c1ccc(Cc2ncc(C(F)(F)F)cc2Cl)s1 | -4 | 2 | 6 | -18 | 29* | 3
O=C(c1cccs1)N1CCc2ccccc21 | 3 | -2 | 0 | 7 | -2 | 4
O=C(CCN1C(=O)c2ccccc2C1=O)Nc1cccc(S(=O)(=O)NC2=NCCC2)c1 | 1 | -6 | -5 | -10 | 0 | -8
Cc1ccc(-n2c(SCC(N)=O)nnc2-c2ccccn2)cc1 | 3 | -1 | -2 | 0 | 1 | 5
Oc1ccc(-c2csc(Nc3ncccn3)n2)c(O)c1 | 7 | -1 | 0 | 6 | 2 | 8
C=CCc1cccc(/C=N/NC(=O)c2ccc3nc[nH]c3c2)c1O | -6 | -7 | -1 | 9 | 11* | -6
O=C(COc1ccc(Br)cc1Br)NNC(=O)c1cccs1 | 1 | 2 | 0 | -10 | 0 | 5
O=C(c1cccc(Br)c1)N1CCCC1 | 0 | -6 | -2 | 9 | 13* | 3
COc1ccc(NC(=O)C2CCN(C(=O)[C@@H]3Cc4ccccc4CN3)CC2)cc1 | 2 | -4 | 1 | 2 | -3 | -3
Brc1ccc(-c2noc(C3CCCCC3)n2)cc1 | 4 | 1 | 0 | 22 | 14* | -3
Cc1ccc(C(=O)N2CCOCC2)cc1S(=O)(=O)N1CCOCC1 | -2 | -3 | -2 | 15 | 12* | 1
Nc1c(N=Nc2ccccc2F)c(=O)[nH]n1-c1ccccc1 | 8 | -4 | -3 | 24 | 12* | -1
CN(c1ccc(C(=O)Nc2ccc3c(c2)OCO3)cc1)S(C)(=O)=O | -7 | -1 | -1 | -9 | 0 | -7
COC(=O)Cn1c(=NC(=O)C2COc3ccccc3O2)sc2cc(S(N)(=O)=O)ccc21 (stereo not drawn) | -3 | 3 | 0 | 3 | -5 | 12
SMILES | MT1-MMP act inh | ADAM17 inh | MPTP inh | SKN-1 inh | NR3A LBD binder | ADAM10 inh
COc1ccc2c(c1)c(CC(=O)NCc1cc([N+](=O)[O-])ccc1O)c(C)n2C(=O)c1ccc(Cl)cc1 | 11 | 3 | 27 | 26 | 24* | -3
O=S(=O)(Nc1nc2ccccc2nc1N1CCc2ccccc2C1)c1ccc(Cl)cc1 | -8 | -126 | 41 | 12 | 10 | -370
Cc1cc(C)n(CC(=O)NNC(=O)c2cccc(C(F)(F)F)c2)n1 | 2 | 2 | -1 | 2 | 3 | 5
COCCNCCOc1ccc(C)cc1[N+](=O)[O-] | 5 | 4 | 1 | -2 | 0 | 6
O=C(Nc1ccc(NC(=O)c2cccs2)cn1)c1ccccc1 | 5 | -5 | -1 | 3 | 14* | -6
Cc1ccc(NC(=O)N(Cc2ccco2)C(C)c2ccco2)cc1C (stereo not drawn) | -3 | -1 | 1 | -1 | 5 | 5
C[C@@H]1C=C[C@](Cc2ccccc2)(C(=O)NCC2CC2)N1C(=O)c1ccccc1 | 2 | -3 | -3 | 35* | 1 | -4
Nc1ccc(C(=O)C(=O)c2ccc(N)cc2)cc1 | -3 | 7 | 0 | 15 | 4 | 14
CC(=O)C1=C(O)C(=O)N(c2ccc(Br)cn2)C1c1ccc(F)cc1 (stereo not drawn) | 5 | -8 | 1 | -4 | -1 | -30
O=C1[C@@H](Oc2ccccc2)[C@@H](c2ccccc2)N1c1cccnc1 | 0 | -6 | -1 | 2 | 2 | -22
COc1cccc(NC(=O)CC2Oc3ccccc3NC2=O)c1 (stereo not drawn) | -1 | -3 | 0 | 2 | -1 | -7
CCOC(=O)c1ccc(NC(=S)NCC(O)c2ccccc2)cc1 (stereo not drawn) | 3 | 4 | 18 | 2 | 10* | 5
Cc1ccc(-c2nc3cc(Cl)ccc3o2)cc1 | -8 | -2 | 0 | 8 | 0 | -7
C=CCn1c(N)c(C(=O)OCCC)c2nc3ccccc3nc21 | -12 | i | -9 | 0 | -3 | i
COc1ccc(CCNC(=S)NCCc2c[nH]c3ccccc23)cc1 | -1 | 4 | 0 | -7 | 31* | 8
C/C(=N\NC(=O)c1nnn(-c2nonc2N)c1-c1cccs1)c1ccncc1 | -9 | 4 | 4 | -19 | 3 | 4
COc1ccc(-c2noc(CCC(=O)NCCCN3CCN(c4ccc(F)cc4)CC3)n2)cc1 | -4 | -1 | 23 | -2 | -2 | 2
Cc1ccc(NC(=O)CSc2nnc(CNC(=O)C34CC5CC(CC(C5)C3)C4)n2-c2ccc(F)cc2)cc1 | -3 | 3 | 3 | 11 | -6 | 4
C=CCn1c(=O)c2ccc(C(=O)NCc3ccccc3)cc2n(Cc2ccccc2Cl)c1=O | -3 | -2 | 6 | 5 | -1 | -7
COCCNC(=S)N(CCc1c(C)[nH]c2ccc(F)cc12)Cc1cccnc1 | -8 | 0 | 1 | -9 | 13* | 4
CCOc1cc(/C=N/NC(=O)c2nnn(-c3nonc3N)c2C)ccc1OCc1ccc(F)cc1 | -1 | -2 | 0 | 14 | 15* | 8
CCOc1ccc(NS(=O)(=O)c2ccc(NC(=S)NC(=O)C(C)C)cc2)cc1 | -6 | 2 | 1 | 31 | -7 | 8
